The results in this text go back to PubChem BioAssay AID623950 (Broad Institute, 2012).

SMILES strings stand for the structures. Active and inactive are the calls of the source.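 Rule for the calls: active = compounds lowering cell ATP signal with fitted IC50 at most twice the highest tested dose; inconclusive = flat fit with 30 to 70% signal loss, or poor fit; inactive = the rest.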 Bounds are passed on as bounds.

Test system in the first experiment: not listed separately
Nature of the experiment: toxicity to human HeLa cells – cell-based, CellTiter-Glo luminescence, dry powder samples, cytotoxicity control for pyoverdine inhibitor project, dose response (AID 623950). Conditions: HeLa viability, CellTiter-Glo ATP luminescence; at 50 µM (top of the series). In short, it runs like this:
(§1)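 Material: HeLa cells; quantity: 2,500 HeLa cells per well; medium: phenol red-free DMEM with 10% fetal bovine serum; dosing: compound dose series in threefold dilution steps; incubation: 24 h cell growth, 48 h compound exposure; detection: CellTiter-Glo luminescence as viability measure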
`N#CC(c1ccc(C(F)(F)F)c(Cl)n1)c1ccccc1OC(F)(F)F` (stereo not drawn): the activity change, negative = toxicity is -4.77% (inactive).

Consider `N#Cc1cccc(C(C#N)c2ccc(Cl)cc2)n1` (stereo not drawn), for which the activity change, negative = toxicity is -0.235% (inactive). On to `CCCCC(C#N)c1ccc(Cl)cc1` (stereo not drawn), for which the activity change, negative = toxicity was 1.19% (inactive). As to `N#CC(c1ccc(F)cc1)c1cccc(C(F)(F)F)n1` (stereo not drawn), the activity change, negative = toxicity is 4.89% (inactive).

As to `N#CC(c1ccc(C(F)(F)F)cc1)c1cccc(Cl)n1` (stereo not drawn), the activity change, negative = toxicity is -3.15% (inactive). For the molecule `N#CC(c1ccc(Cl)cc1)c1cccc(C(F)(F)F)n1` (stereo not drawn), the activity change, negative = toxicity was -8.05% (inactive). For the molecule `N#CC(c1cccc(Cl)n1)c1ccccc1OC(F)(F)F` (stereo not drawn), the activity change, negative = toxicity was -11% (inactive).

For `Cc1ccc(C(C#N)c2ccccc2OC(F)(F)F)nc1C#N` (stereo not drawn), the activity change, negative = toxicity was -0.14% (inactive). Still for that read-out and setting: the figure for `N#CC(c1cccc(C(F)(F)F)n1)c1ccccc1OC(F)(F)F` (stereo not drawn) is 6.21% (inactive); for `CCCCC(C#N)c1ccc(Cl)cc1F` (stereo not drawn) it is -1.43% (inactive); for `N#CC(c1ccc(Cl)cc1)c1ccc(Cl)cn1` (stereo not drawn) it is -2.34% (inactive). In the case of `Cc1cccc(C(C#N)c2ccc(Cl)cc2)n1` (stereo not drawn), the activity change, negative = toxicity was -4.38% (inactive).

As to `COc1cccc(C(C#N)c2ccc(F)cc2)n1` (stereo not drawn), the activity change, negative = toxicity is -7.47% (inactive). `Cc1ccc(C(C#N)c2ccc(Cl)cc2)nc1` (stereo not drawn): the activity change, negative = toxicity is 4.52% (inactive).

`N#CC(c1ccc(Cl)cc1)c1ccc(C(F)(F)F)cn1` (stereo not drawn): the activity change, negative = toxicity is -0.58% (inactive).

Consider `N#Cc1cccc(C(C#N)c2ccc(Cl)cc2Cl)n1` (stereo not drawn), for which the activity change, negative = toxicity was 7.33% (inactive). Regarding `CCCCC(C#N)c1ccc(C(F)(F)F)cc1` (stereo not drawn), the activity change, negative = toxicity was 4.97% (inactive). Consider `N#CC(c1ccc(Cl)cc1)c1ncccc1Cl` (stereo not drawn), for which the activity change, negative = toxicity was -0.68% (inactive). Same read-out and setting: as for `Cc1ccc(C(C#N)c2ccc(F)cc2)nc1C#N` (stereo not drawn), the figure is -12.8% (inactive). For `N#Cc1cccc(C(C#N)c2ccccc2OC(F)(F)F)n1` (stereo not drawn), the activity change, negative = toxicity was -3.3% (inactive).

`CC(C)CC(C#N)c1ccc(Cl)cc1` (stereo not drawn): the activity change, negative = toxicity was -0.673% (inactive). As for `CCCC(C#N)c1ccc(Cl)cc1` (stereo not drawn), the activity change, negative = toxicity was 2.14% (inactive).

Consider `CC(C#N)(c1ccc(Cl)cc1)c1ccc(C(F)(F)F)cn1` (stereo not drawn), for which the activity change, negative = toxicity is -9.2% (inactive). Same read-out and setting: the figure for `N#CC(c1cccc(Cl)n1)c1ccc(Cl)cc1F` (stereo not drawn) is -3.91% (inactive); for `CCCCC(C#N)c1ccc(F)cc1` (stereo not drawn) it is 4.15% (inactive); for `N#CC(c1ccc(Cl)cc1Cl)c1ncccc1Cl` (stereo not drawn) it is -10.4% (inactive). Regarding `N#CC(CC1CC1)c1ccc(Cl)cc1` (stereo not drawn), the activity change, negative = toxicity was 4.91% (inactive). With `CCCCC(C#N)c1ccccc1OC(F)(F)F` (stereo not drawn), the activity change, negative = toxicity is 8.75% (inactive). On to `N#Cc1cccc(C(C#N)c2ccc(Cl)cc2F)n1` (stereo not drawn), for which the activity change, negative = toxicity is 4.41% (inactive).

With `CCCCC(C#N)c1ccc(Cl)cc1Cl` (stereo not drawn), the activity change, negative = toxicity is 0.128% (inactive). As to `N#CC(c1cccc(C(F)(F)F)n1)c1ccc(Cl)cc1F` (stereo not drawn), the activity change, negative = toxicity was -5.15% (inactive).

For the next experiment, the system named is HeLa viability, CellTiter-Glo ATP luminescence. The experiment is described as above.
Conditions: not given
In short, it runs like this:
as §1
Take `N#CC(c1ccc(C(F)(F)F)c(Cl)n1)c1ccc(Cl)cc1Cl` (stereo not drawn): the IC50 (in general, the concentration that gives 50% inhibition) is 26.7 µM. In the case of `N#CC(c1ccc(F)cc1)c1ccc(C(F)(F)F)c(Cl)n1` (stereo not drawn), the concentration for half-maximal inhibition (IC50) is 35.7 µM.

Consider `Cc1ccc(C(C#N)c2ccc(Cl)cc2)nc1C#N` (stereo not drawn), for which the IC50 is > 100 µM (inactive). Regarding `N#CC(c1ccc(C(F)(F)F)cc1)c1cccc(C(F)(F)F)n1` (stereo not drawn), the IC50 was > 100 µM (inactive). For the molecule `N#CC(c1ccc(C(F)(F)F)cc1)c1ccc(C(F)(F)F)c(Cl)n1` (stereo not drawn), the IC50 is 38.1 µM. On to `N#CC(c1cccc(Cl)n1)c1ccc(Cl)cc1Cl` (stereo not drawn), for which the IC50 was > 100 µM (inactive). As for `N#CC(c1ccc(C(F)(F)F)c(Cl)n1)c1ccc(Cl)cc1F` (stereo not drawn), the IC50 is 48.4 µM.
